Results collected from several papers.
FGFR2: Fibroblast growth factor receptor 2 (FGFR2, Homo sapiens, UniProt P21802)

CO[C@@H](C)c1c(Nc2ccc([C@H](N(C)C(=O)C3CCS(=O)(=O)CC3)C(F)(F)F)cc2)cnc2cc(Cl)nn12
remaining binding (FGFR2; cell-free assay; competition with immobilised ligand; 1 µM): 91%

CN(C)C1CCN(CC#Cc2nn(C3CCCC3)c3nc(NCc4ccccc4)ncc23)C1 (centres unmarked)
inhibition (FGFR2; enzyme activity; inhibitor; FRET; 1 µM): 8%

Nc1ncnc2occ(-c3ccc(NC(=O)Nc4cc(C(F)(F)F)ccc4F)cc3)c12
remaining signal (FGFR2; cell-free assay; 20 µM): 0%

Cc1ccc(Nc2nccc(N(C)c3ccc4c(C)n(C)nc4c3)n2)cc1S(N)(=O)=O
inhibition (FGFR2; enzyme activity; inhibitor; 0.3 µM): 92%

CCCOc1ccc(OC)c(F)c1C(=O)c1ccc(C(=O)N[C@@H]2CNC[C@H]2NC(=O)c2ccc3[nH]ncc3c2)cc1
remaining activity (Fibroblast growth factor receptor 2 (FGFR2, Homo sapiens, UniProt P21802, N549H); enzyme activity; inhibitor; 10 µM): 69%

CCN(CC)c1ccc(C2=NNC(=O)CC2C)cc1[N+](=O)[O-] (centres unmarked)
remaining activity (FGFR2; enzyme activity; inhibitor; 10 µM): 115%

CNC(=O)c1cc(Oc2ccc(NC(=O)Nc3ccc(Cl)c(C(F)(F)F)c3)cc2)ccn1
inhibition (FGFR2; enzyme activity; inhibitor; 0.3 µM): 66%

Cc1nc(C2CCN(C(=O)c3ccc(OC(F)(F)F)cc3N)CC2)c2ncc(N3CCN(C)CC3)cc2n1
remaining binding (FGFR2; cell-free assay; competition with immobilised ligand; 1 µM): 100%

CC(C)(C)c1nc2c(s1)c1nc(N)ncc1c1ccc(NS(=O)(=O)c3c(F)cccc3F)c(F)c12
remaining activity (FGFR2; enzyme activity; inhibitor; radiometric; 1 µM): 91%

COc1cc2c(N3CCN(C(=O)Nc4ccc(OC(C)C)cc4)CC3)ncnc2cc1OCCCN1CCCCC1
remaining signal (FGFR2; cell-free assay; 0.5 µM): 99.8%

CN([C@@H]1CCc2c(CC(=O)O)c3ccccc3n2C1)S(=O)(=O)c1ccc(F)cc1
remaining binding (FGFR2; cell-free assay; competition with immobilised ligand; 1 µM): 80%

Cc1cc(NC(=O)c2cccc3cc(-c4cccc5[nH]nc(N)c45)ccc23)ccc1F
activity vs control (FGFR2; enzyme activity; inhibitor; 0.1 µM): 98%

Nc1nc(Nc2ccc(S(N)(=O)=O)cc2)nn1C(=O)c1c(F)cccc1F
remaining signal (FGFR2; cell-free assay; 0.5 µM): 79.7%

C[C@@]1(Cc2ccc(C#N)cc2)C(=O)N(c2cc(Cl)cc(Cl)c2)c2ncc(C(=O)NC3(c4nc(C5CCC5)no4)CC3)n21
remaining binding (FGFR2; cell-free assay; competition with immobilised ligand; 1 µM): 100%

COc1cc(Cl)c(C(=O)N[C@@H](CN[C@H]2CC[C@@H](N)CC2)Cc2ccc(C#N)cc2)cc1-c1ccc(CN[C@H](C)c2ccc(C)cc2)o1
remaining activity (FGFR2; enzyme activity; inhibitor; 1 µM): 102%

Cc1noc([C@H]2C[C@@H](c3ccc(C(F)(F)F)cc3)CN(C(=O)N3CCS(=O)(=O)C3)C2)n1
remaining binding (FGFR2; cell-free assay; competition with immobilised ligand; 1 µM): 85%

Cc1ccc(NC(=O)c2ccc(CN3CCN(C)CC3)cc2)cc1Nc1nc(-c2cccnc2)cs1
remaining signal (FGFR2; cell-free assay; 0.5 µM): 100%
